# Test results from ChEMBL document CHEMBL1143122, “Novel analogs of D-e-MAPP and B13. Part 1: synthesis and evaluation as potential anticancer agents” (Bioorg Med Chem, 2008).
# What was measured:
# U-251 = test: Antiproliferative activity against human U251 cells after 48 hrs; format: functional; settings: U-251, 48 h
# Method in brief: (§1)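 NCI 60-cell-line screen. Lines grown in RPMI 1640 with 5% fetal bovine serum and 2 mM L-glutamine, plated at 5,000–40,000 cells/well according to doubling time, left 24 h at 37 °C in 5% CO2. Drug stocks in DMSO at 400-fold the top final concentration. Five 10-fold dilutions, 10−4 to 10−8 M, incubated 48 h. Growth read spectrophotometrically as net protein; GI50 taken as 50% reduction.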
# NCI-H522 = test: Antiproliferative activity against human NCI-H522 cells after 48 hrs; format: functional; settings: NCI-H522, 48 h
# Method in brief: (§2)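 NCI 60-cell screen. Cells were grown in RPMI 1640 with 5% FBS and 2 mM L-glutamine, then plated at 5,000–40,000 cells/well according to doubling time and preincubated for 24 h at 37 °C in 5% CO2. Compounds were dissolved in DMSO at 400× the top final concentration and tested at five 10-fold dilutions from 10−4 to 10−8 M for 48 h. Growth was read spectrophotometrically; GI50 is 50% net protein reduction.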
# CCRF-CEM = test: Antiproliferative activity against human CCRF-CEM cells after 48 hrs; format: functional; method in brief: as §2
# COLO 205 = test: Antiproliferative activity against human COLO205 cells after 48 hrs; format: functional; settings: COLO 205, 48 h; method in brief: as §2
# NCI-H23 = test: Antiproliferative activity against human NCI-H23 cells after 48 hrs; format: functional; settings: NCI-H23, 48 h; method in brief: as §2
# OVCAR-4 = test: Antiproliferative activity against human OVCAR4 cells after 48 hrs; format: functional; settings: OVCAR-4, 48 h; method in brief: as §2
# RPMI-8226 = test: Antiproliferative activity against human RPMI8226 cells after 48 hrs; format: functional; settings: RPMI-8226, 48 h; method in brief: as §2
# HCT-116 = test: Antiproliferative activity against human HCT116 cells after 48 hrs; format: functional; settings: HCT-116, 48 h; method in brief: as §2
# RXF 393 = test: Antiproliferative activity against human RXF393 cells after 48 hrs; format: functional; settings: RXF 393, 48 h; method in brief: as §2
# BT-549 = test: Antiproliferative activity against human BT549 cells after 48 hrs; format: functional; settings: BT-549, 48 h; method in brief: as §2
# Hs-578T = test: Antiproliferative activity against human HS578T cells after 48 hrs; format: functional; method in brief: as §2
# ACHN = test: Antiproliferative activity against human ACHN cells after 48 hrs; format: functional; method in brief: as §2
# SNB-75 = test: Antiproliferative activity against human SNB75 cells after 48 hrs; format: functional; settings: SNB-75, 48 h; method in brief: as §2
# K562 = test: Antiproliferative activity against human K562 cells after 48 hrs; format: functional; settings: K562, 48 h; method in brief: as §2
# Malme-3M = test: Antiproliferative activity against human MALME3M cells after 48 hrs; format: functional; method in brief: as §2
# OVCAR-8 = test: Antiproliferative activity against human OVCAR8 cells after 48 hrs; format: functional; settings: OVCAR-8, 48 h; method in brief: as §2
# [1] = Antiproliferative activity against human […] cells after 48 hrs; format: functional; method in brief: as §2
# SF-539 = test: Antiproliferative activity against human SF539 cells after 48 hrs; format: functional; settings: SF-539, 48 h; method in brief: as §2
# A549 = test: Antiproliferative activity against human A549 cells after 48 hrs; format: functional; settings: A549, 48 h; method in brief: as §2
# MDA-MB-435 = test: Antiproliferative activity against human MDA-MB-435 cells after 48 hrs; format: functional; settings: Homo sapiens, MDA-MB-435, 48 h; method in brief: as §2
# SW-620 = test: Antiproliferative activity against human SW620 cells after 48 hrs; format: functional; settings: SW-620, 48 h; method in brief: as §1
# MCF7 = test: Antiproliferative activity against human MCF7 cells after 48 hrs; format: functional, cell-based; settings: MCF7, 48 h
# SK-MEL-5 = test: Antiproliferative activity against human SKMEL5 cells after 48 hrs; format: functional; settings: SK-MEL-5, 48 h; method in brief: as §2
# SF-268 = test: Antiproliferative activity against human SF268 cells after 48 hrs; format: functional; settings: SF-268, 48 h; method in brief: as §2
# OVCAR-3 = test: Antiproliferative activity against human OVCAR-3 cells after 48 hrs; format: functional; settings: OVCAR-3, 48 h; method in brief: as §2
# HCC 2998 = test: Antiproliferative activity against human HCC2998 cells after 48 hrs; format: functional; settings: HCC 2998, 48 h; method in brief: as §2
# NCI-H226 = test: Antiproliferative activity against human NCI-H226 cells after 48 hrs; format: functional; settings: NCI-H226, 48 h; method in brief: as §2
# OVCAR-5 = test: Antiproliferative activity against human OVCAR5 cells after 48 hrs; format: functional; settings: OVCAR-5, 48 h; method in brief: as §2
# [2] = read-out: Log LC50 (the source's name) (converted)
smiles,measurement,setting,value
CCCCCCCCCCCCCCN[C@H](CO)[C@H](O)c1ccccc1,GI50,U-251,1.78 µM
same,CC50,U-251; [2],5.62 µM
same,TGI,U-251; read-out: Log TGI (converted),3.16 µM
same,GI50,NCI-H522,2 µM
same,TGI,NCI-H522; read-out: Log TGI (converted),3.8 µM
same,GI50,CCRF-CEM,1.58 µM
same,CC50,CCRF-CEM; [2],7.94 µM
same,TGI,CCRF-CEM; read-out: Log TGI (converted),3.55 µM
same,GI50,COLO 205,1.86 µM
same,CC50,COLO 205; [2],6.17 µM
same,TGI,COLO 205; read-out: Log TGI (converted),3.39 µM
same,GI50,NCI-H23,3.55 µM
same,CC50,NCI-H23; [2],64.6 µM
same,TGI,NCI-H23; read-out: Log TGI (converted),9.77 µM
same,GI50,OVCAR-4,1.91 µM
same,TGI,OVCAR-4; read-out: Log TGI (converted),3.8 µM
same,GI50,RPMI-8226,1.66 µM
same,CC50,RPMI-8226; [2],7.76 µM
same,TGI,RPMI-8226; read-out: Log TGI (converted),3.63 µM
same,GI50,HCT-116,1.74 µM
same,LC50,HCT-116,5.62 µM
same,TGI,HCT-116; read-out: Log TGI (converted),3.16 µM
same,GI50,RXF 393,1.15 µM
same,CC50,RXF 393; [2],5.13 µM
same,TGI,RXF 393; read-out: Log TGI (converted),2.45 µM
same,GI50,BT-549,1.29 µM
same,LC50,BT-549,5.5 µM
same,TGI,BT-549; read-out: Log TGI (converted),2.63 µM
same,GI50,Hs-578T,2.82 µM
same,LC50,Hs-578T,> 100 µM
same,TGI,Hs-578T; read-out: Log TGI (converted),6.46 µM
same,GI50,ACHN,1.74 µM
same,CC50,ACHN; [2],5.62 µM
same,TGI,ACHN; read-out: Log TGI (converted),3.16 µM
same,GI50,SNB-75,2.29 µM
same,CC50,SNB-75; [2],27.5 µM
same,TGI,SNB-75; read-out: Log TGI (converted),5.62 µM
same,GI50,K562,2.24 µM
same,LC50,K562,> 100 µM
same,TGI,K562; read-out: Log TGI (converted),4.9 µM
same,GI50,Malme-3M,2.09 µM
same,LC50,Malme-3M,9.55 µM
same,TGI,Malme-3M; read-out: Log TGI (converted),3.8 µM
same,GI50,OVCAR-8,1.86 µM
same,TGI,OVCAR-8; read-out: Log TGI (converted),3.8 µM
same,GI50,[1],3.16 µM
same,LC50,[1],91.2 µM
same,TGI,[1]; read-out: Log TGI (converted),17.4 µM
same,GI50,SF-539,1.55 µM
same,LC50,SF-539,6.03 µM
same,TGI,SF-539; read-out: Log TGI (converted),3.09 µM
same,GI50,A549,1.7 µM
same,CC50,A549; [2],6.03 µM
same,TGI,A549; read-out: Log TGI (converted),3.24 µM
same,GI50,MDA-MB-435,1.78 µM
same,LC50,MDA-MB-435,5.62 µM
same,TGI,MDA-MB-435; read-out: Log TGI (converted),3.16 µM
same,GI50,SW-620,2.4 µM
same,LC50 (concentration killing 50% of cells),SW-620,> 100 µM
same,GI50,MCF7,1.82 µM
same,TGI,MCF7; read-out: Log TGI (converted),3.31 µM
same,GI50,SK-MEL-5,2.14 µM
same,TGI,SK-MEL-5; read-out: Log TGI (converted),4.07 µM
same,GI50,SF-268,1.66 µM
same,TGI,SF-268; read-out: Log TGI (converted),3.24 µM
same,GI50,OVCAR-3,1.91 µM
same,TGI,OVCAR-3; read-out: Log TGI (converted),4.07 µM
same,GI50,HCC 2998,1.66 µM
same,CC50,HCC 2998; [2],5.62 µM
same,TGI,HCC 2998; read-out: Log TGI (converted),3.09 µM
same,GI50,NCI-H226,3.24 µM
same,CC50,NCI-H226; [2],> 100 µM
same,TGI,NCI-H226; read-out: Log TGI (converted),11.7 µM
same,GI50,OVCAR-5,2.09 µM
same,CC50,OVCAR-5; [2],7.08 µM
same,TGI,OVCAR-5; read-out: Log TGI (converted),3.8 µM
